# Sampled rows, rich in hits. Any-hit rate of the full collection: about 2.6%.
# SR-BI HDL uptake: inhibitors of mouse SR-BI mediated HDL lipid uptake; ldlA[mSR-BI] CHO cells, DiI-HDL uptake fluorescence, 3 h; inhibition, % at 12.5 µM; hit rate 0.96% among 320,000; AID 488896;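 active = mean replicate inhibition of at least 70% and a set share of replicates each scoring 70 or more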
# Target sequence (Q61009 whole entry, looked up): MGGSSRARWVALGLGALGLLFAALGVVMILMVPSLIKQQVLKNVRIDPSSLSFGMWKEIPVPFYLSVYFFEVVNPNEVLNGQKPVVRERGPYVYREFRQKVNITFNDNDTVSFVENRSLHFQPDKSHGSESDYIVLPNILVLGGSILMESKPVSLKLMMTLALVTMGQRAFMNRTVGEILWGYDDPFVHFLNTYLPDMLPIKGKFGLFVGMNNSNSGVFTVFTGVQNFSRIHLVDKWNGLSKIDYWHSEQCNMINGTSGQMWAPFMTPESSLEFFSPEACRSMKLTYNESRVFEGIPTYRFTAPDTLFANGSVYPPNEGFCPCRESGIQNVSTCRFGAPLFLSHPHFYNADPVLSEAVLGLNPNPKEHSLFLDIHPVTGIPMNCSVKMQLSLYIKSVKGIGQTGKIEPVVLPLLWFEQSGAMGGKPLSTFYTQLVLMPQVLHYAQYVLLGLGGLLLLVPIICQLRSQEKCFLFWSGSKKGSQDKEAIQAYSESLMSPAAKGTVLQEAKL
# dFosB activator: activators of mouse delta FosB homodimer | P13346 | purified delta FosB, TAMRA-CDK5 oligo fluorescence polarization; percent of positive-control signal above neutral wells | activation, % at 25 µM | hit rate 0.99% among 340,000;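 active = mean activation above about 17%, with every replicate also reaching it, limit read from the data, passing the limit was not always enough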
# rRNA inh HTS: inhibitors of bacterial rRNA selective over humanized ribosomes; E. coli WT GFP vs humanized-ribosome RFP mutants, fluorescence, 24 h; active compounds read low; DMSO median 0, no signal -100; GFP signal change (wild-type ribosome), % (test concentration not listed); hit rate 1.6% among 350,000; AID 720706;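 active = significant combined selectivity score with lowered wild-type GFP, culture density cut under 30%, mutant RFP and density less affected; inactive = any of these conditions unmet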
# PvdQ inh: P. aeruginosa PvdQ acylase inhibition | hit rate 0.063% among 340,000 | AID 488965 | inhibition, % at 10 µM | purified PvdQ acylase, fluorescence plate reader; in the data active = inhibition above about 30%, passing the limit was not always enough
# SR-BI DiI-HDL act: enhances SR-BI lipid uptake from DiI-HDL; CHO ldlA[mSR-BI] cells, DiI-HDL uptake fluorescence, 3 h; 100 = double the neutral-control signal; activation, % at 12.5 µM; hit rate 0.096% among 320,000;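 active = mean replicate activation of at least 60% and every replicate at or above 60%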
#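 Material: SR-BI-overexpressing, LDLR-lacking CHO cells; schedule: compound exposure 3 h, 37 °C; reagent: DiI-labelled HDL at 10 µg/mL final; technique: bottom-read fluorescence, 550/595 nm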
# XiGFP reactiv: X-chromosome reactivation activator. hit rate 0.055% among 360,000. XiGFP mouse fibroblasts, % GFP-positive cells imaging, 3 d; cells co-treated with 5-aza-dC sensitizer; scaled so ellipticine positive control = 100%. AID 743238. activation, % at 7.58 µM;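 active = mean normalized replicate activation at least 10% and every replicate at or above 10%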
#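 Assay system – SV40-immortalized XiGFP fibroblast cells, line 68-5-11 · Buffer or medium – DMEM supplemented with 5-aza-dC as sensitizing agent · Dosing – one concentration, pinned · Benchmarks – positive control ellipticine, 6 µM final · Times – 3 days compound exposure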
# A number is an active result; – = inactive; ? = inconclusive; · = not tested or not shown.
SMILES,SR-BI HDL uptake,dFosB activator,rRNA inh HTS,PvdQ inh,SR-BI DiI-HDL act,XiGFP reactiv
Cc1cccc(NC(=O)c2sc3nc4c(c(-c5cccs5)c3c2N)CN(C)CC4)c1,83,–,·,–,–,·
Nc1nc2ccc([N+](=O)[O-])cc2[nH]1,–,–,–,–,–,–
CC(C)c1ccc(/C=N/NC(=O)c2cc(-c3cccc([N+](=O)[O-])c3)n[nH]2)cc1,–,–,–,–,–,–
CCN1CCN(Cc2ccc(NC(=O)c3ccc(C)c(NC(=O)c4ccno4)c3)cc2C(F)(F)F)CC1,–,–,–,–,–,–
O=C(CN1C(=O)NC2(CCCc3ccccc32)C1=O)c1ccc(Br)cc1 (stereo unspecified),–,–,-36.1,–,–,–
Cc1ccc(NC2=C(Cl)C(=O)OC2OC(=O)c2ccccc2)c(C)c1 (stereo unspecified),–,–,-41.1,–,–,–
O=C(Nc1sc2c(c1C(=O)NC1CCCCC1)CCC2)c1ccco1,74.7,–,–,–,–,·
CC(C)[C@H](NC(=O)N1CCn2c1nc1ccccc12)C(=O)N[C@@H](Cc1ccccc1)C(=O)O,–,–,·,–,–,·
COc1ccc(-c2nc(N=Nc3ccc(O)cc3)n[nH]2)cc1,–,–,-27,–,–,–
COC(=O)Cc1c(O)ccn(Cc2ccc(Cl)c(Cl)c2)c1=O,–,–,-21,–,–,–
CCCN(CCC)CCCNC(=S)Nc1ccc2nc(N3CCN(C)CC3)cc(C)c2c1,·,–,–,–,·,–
N=C(N)c1ccc(N=Nc2c(O)ccc3c2[nH]c2ccccc23)cc1,–,–,-30,–,–,–
COCC(=O)N1CC2(CN(Cc3ccccc3Cl)C2)c2c([nH]c3cc(OC)ccc23)[C@@H]1CO,·,·,–,·,·,–
Cc1cc(NC(=O)c2c(F)cccc2Cl)n(-c2nc3ccccc3[nH]2)n1,91.8,–,·,–,–,·
CC(C)Oc1ccc(C(=O)Nc2ccc(N3CCCC3)cc2)cc1,75,–,–,–,–,·
CC1CCN(C(=O)c2ccccc2SCC(=O)NCC2CCCCC2)CC1,–,–,–,–,588.5,–
CCn1c(C)c(C)c2cc(C(=O)NCCN3CCCCCC3)ccc21,75.4,–,–,–,–,–
CC1CCc2c(nc3ncnn3c2N2CCN(c3ccccc3F)CC2)C1 (stereo unspecified),–,–,·,–,–,·
C=CCN1C(=O)[C@@H]2Cc3c([nH]c4ccccc34)C(c3ccc(O)cc3)N2C1=S (stereo partly specified),–,–,·,–,–,·
COc1cc2ccccc2cc1C(=O)NC1CCCC1,–,–,-21,–,–,–
O=C(N/N=C/c1cn(-c2ccccc2)nc1-c1cccnc1)c1cccnc1,–,–,–,–,–,–
COC(=O)[C@@H](Cc1c[nH]c2ccccc12)NCc1ccc(B(O)O)cc1,–,–,–,–,–,–
COc1ccc(-c2nc(CCl)cs2)cc1,–,–,–,–,–,–
COc1ccccc1NC(=O)N[C@@H]1C=C[C@H](CC(=O)N[C@H](C)c2ccccc2)O[C@@H]1CO,·,·,–,·,·,–
Oc1c(Cl)cc(Cl)cc1C1=NNC(c2ccc(Cl)cc2)C1 (stereo unspecified),83.8,–,·,–,–,·
SMILES,SR-BI HDL uptake,dFosB activator,rRNA inh HTS,PvdQ inh,SR-BI DiI-HDL act,XiGFP reactiv
COc1ccccc1NC(=O)Nc1nc(CC(=O)Nc2cc(F)ccc2F)cs1,97,–,–,–,–,–
COc1ccc(CC(=O)Nc2ccc(S(=O)(=O)N(C)C3CCN(C)CC3)cc2)cc1,–,–,·,–,–,–
CCOC(=O)c1csc(NC(=O)CCSc2ccccc2)n1,–,–,–,–,–,–
CCCC#Cc1ccc([C@@H]2[C@H](CO)N3CCCCN(C(=O)c4ccc5c(c4)OCO5)C[C@@H]23)cc1,·,·,–,·,·,–
C=CCn1c(=S)[nH]c2cc(C(=O)NCCc3ccc(S(N)(=O)=O)cc3)ccc2c1=O,–,–,–,–,–,–
CCOc1ccccc1/C=C/c1onc(C)c1S(=O)(=O)N1CCC(C(=O)N(CC)CC)CC1,71.5,–,–,–,–,–
CCOC(=O)c1[nH]c2ccc(OC)cc2c1NC(=S)N1CCN(c2cccc(C)c2C)CC1,73,–,–,–,–,–
COc1cccc2cc(C(=O)OCC(=O)NC3CCCC(C)C3C)c(=O)oc12 (stereo unspecified),–,–,–,–,–,–
COc1ccccc1NC(=O)Nc1nc(CC(=O)Nc2ccc(N(C)C)cc2)cs1,91,–,–,–,–,–
O=C(NCCc1ccccc1)c1ccc2c(c1)S(=O)(=O)c1ccccc1C2=O,–,–,-23.0,–,–,–
COc1ccc(/C=C2\SC(=S)N(CCC(=O)NCCc3ccc(O)cc3)C2=O)cc1,–,38,–,–,–,–
C(=N\Nc1nc2ccccc2[nH]1)/c1cccc2cccnc12,–,–,-53,–,–,–
CC1CCN(C(=S)NC(=O)c2cccs2)CC1,–,–,-21.9,–,–,–
CC(=O)[C@@]1(O)Cc2c(O)c3c(c(O)c2[C@H](O[C@H]2C[C@H](N)[C@H](O)[C@H](C)O2)C1)C(=O)c1ccccc1C3=O,·,·,–,·,·,109.5
COC(=O)Nc1sc2c(c1C(N)=O)CCC(C)C2 (stereo unspecified),–,–,–,–,–,–
C=CCN1C(=O)[C@@H]2Cc3c([nH]c4ccccc34)C(c3cc(OC)c(OC)c(OC)c3)N2C1=S (stereo partly specified),–,–,–,–,–,90.7
CCN1C(=O)/C(=C2/C=CC=CN2C)SC1=S,·,–,·,–,·,·
CCCCN1C(=O)/C(=C2/Sc3ccccc3N2C)S/C1=N\c1ncn[nH]1,83,–,–,–,–,–
Cc1cccc(NC(=O)c2ccc(NC(=O)c3ccccc3Br)cc2)c1,72,?,–,–,–,–
C[C@@H]1CCCCO[C@H](CN(C)C(=O)NC2CCCCC2)[C@H](C)CN([C@@H](C)CO)C(=O)c2cc(NS(=O)(=O)c3cn(C)cn3)ccc2O1,·,·,–,·,·,–
O=c1c2sc3ccccc3c2[nH]c(=S)n1CCN1CCOCC1,–,–,–,–,71,–
CCCC(=O)NC(=S)Nc1cccc(NC(=O)c2ccccc2)c1,–,–,–,–,–,–
CC(C)Oc1ccc(S(=O)(=O)N2CCOCC2)cc1NC(=O)C1COc2ccccc2O1 (stereo unspecified),–,–,–,–,–,–
O=C1C2C3C=CC(C4CC34)C2C(=O)N1Cc1ccco1 (stereo unspecified),–,–,–,41,–,–
N#CC(c1ccc(Cl)cc1)c1cccc(Cl)n1 (stereo unspecified),–,–,–,117,–,–
Cc1ccc(CNC(=O)c2ccc(N(C)S(=O)(=O)c3ccccc3)cc2)cc1,–,–,-33.0,–,–,–
Cc1ccc(-c2cc(C(=O)N/N=C/c3ccc(F)cc3)n[nH]2)o1,–,–,-24.1,–,–,–
COc1cc(C)ccc1OCc1cc(C(=O)N2CCCCCC2)no1,–,–,-26.1,–,–,–
C#CCn1c(=NC(=O)c2ccccc2[N+](=O)[O-])sc2cc(S(C)(=O)=O)ccc21,–,33,·,–,–,–
CC(C)c1cccc(-c2csc(C(O)c3ccc(F)c(F)c3)n2)c1 (stereo unspecified),·,·,·,·,·,–

# High-throughput results: PubChem BioAssay, Broad Institute
